In brackets after ≈: the same amount, converted by molar mass. Activity calls are given as the source filed them. The calls are words filed in the database; no cut-off is given here.
What was measured:
Pseudomonas aeruginosa [1] = assay: Antimicrobial activity against Pseudomonas aeruginosa MTCC 741 at 1 mg/disc after 24 hrs by disc diffusion assay; type: functional
Method in brief: (§1)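 Disc diffusion on Mueller Hinton agar. Inoculum was grown in MHB for 24 h at 37 °C, swabbed onto the plates and dried for 10 min. Discs with 1 mg compound were left 30 min at room temperature for diffusion, then incubated at 37 °C for 24 h. Inhibition zone was read in mm; run twice. Solvent was the negative control, streptomycin the positive control.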

Candida albicans [2] = assay: Antimicrobial activity against Candida albicans MTCC 227 at 1 mg/disc after 24 hrs by disc diffusion assay; type: functional
Malassezia pachydermatis [3] = assay: Antimicrobial activity against Malassezia pachydermatis at 1 mg/disc after 24 hrs by disc diffusion assay; type: functional
Bacillus subtilis [4] = assay: Antimicrobial activity against Bacillus subtilis MTCC 441 at 1 mg/disc after 24 hrs by disc diffusion assay; type: functional; method in brief: as §1
Micrococcus luteus [5] = assay: Antimicrobial activity against Micrococcus luteus MTCC 106 at 1 mg/disc after 24 hrs by disc diffusion assay; type: functional; method in brief: as §1
Klebsiella aerogenes [6] = assay: Antimicrobial activity against Enterobacter aerogenes MTCC 111 at 1 mg/disc after 24 hrs by disc diffusion assay; type: functional; method in brief: as §1
Staphylococcus aureus [7] = assay: Antimicrobial activity against Staphylococcus aureus MTCC 96 at 1 mg/disc after 24 hrs by disc diffusion assay; type: functional; method in brief: as §1
Salmonella typhimurium [8] = assay: Antimicrobial activity against Salmonella typhimurium MTCC 1251 at 1 mg/disc after 24 hrs by disc diffusion assay; type: functional, Salmonella enterica subsp. enterica serovar Typhimurium; method in brief: as §1
Klebsiella pneumoniae [9] = assay: Antimicrobial activity against Klebsiella pneumoniae MTCC 109 at 1 mg/disc after 24 hrs by disc diffusion assay; type: functional; method in brief: as §1
Proteus vulgaris [10] = assay: Antimicrobial activity against Proteus vulgaris MTCC 1771 at 1 mg/disc after 24 hrs by disc diffusion assay; type: functional; method in brief: as §1
Staphylococcus aureus [11] = assay: Antimicrobial activity against […] Staphylococcus aureus MTCC 96 at 1 mg/disc after 24 hrs by disc diffusion assay; type: functional; method in brief: as §1
[12] = test system: Salmonella enterica subsp. enterica serovar Paratyphi B; assay: Antimicrobial activity against Salmonella paratyphi B at 1 mg/disc after 24 hrs by disc diffusion assay; type: functional; method in brief: as §1
Shigella flexneri [13] = assay: Antimicrobial activity against Shigella flexneri MTCC 1457 at 1 mg/disc after 24 hrs by disc diffusion assay; type: functional; method in brief: as §1
Bacillus subtilis [14] = assay: Antimicrobial activity against Bacillus subtilis MTCC 441 after 24 hrs by two fold dilution method; type: functional; details: MTCC 441, 24 h
Method in brief: (§2)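 Broth two-fold serial dilution in 96-well plates from 1000 to 7.81 µg/mL, compound in DMSO (2%). Inoculum was grown in MHB for 24 h at 37 °C; plates were incubated 24 h at 37 °C. 5 µL of broth was spotted onto MHA; MIC was the lowest concentration with no visible growth on agar. Streptomycin was the positive control.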

Micrococcus luteus [15] = assay: Antimicrobial activity against Micrococcus luteus MTCC 106 after 24 hrs by two fold dilution method; type: functional; details: MTCC 106, 24 h; method in brief: as §2
Klebsiella aerogenes [16] = assay: Antimicrobial activity against Enterobacter aerogenes MTCC 111 after 24 hrs by two fold dilution method; type: functional; details: MTCC 111, 24 h; method in brief: as §2
Staphylococcus aureus [17] = assay: Antimicrobial activity against Staphylococcus aureus MTCC 96 after 24 hrs by two fold dilution method; type: functional; details: MTCC 96, 24 h; method in brief: as §2
Salmonella typhimurium [18] = assay: Antimicrobial activity against Salmonella typhimurium MTCC 1251 after 24 hrs by two fold dilution method; type: functional, Salmonella enterica subsp. enterica serovar Typhimurium; details: Salmonella enterica, MTCC 1251, 24 h; method in brief: as §2
Klebsiella pneumoniae [19] = assay: Antimicrobial activity against Klebsiella pneumoniae MTCC 109 after 24 hrs by two fold dilution method; type: functional; details: MTCC 109, 24 h; method in brief: as §2
Proteus vulgaris [20] = assay: Antimicrobial activity against Proteus vulgaris MTCC 1771 after 24 hrs by two fold dilution method; type: functional; details: MTCC 1771, 24 h; method in brief: as §2
Staphylococcus aureus [21] = assay: Antimicrobial activity against methicillin-resistant Staphylococcus aureus MTCC 96 after 24 hrs by two fold dilution method; type: functional; details: MTCC 96, 24 h; method in brief: as §2
[22] = test system: Salmonella enterica subsp. enterica serovar Paratyphi B; assay: Antimicrobial activity against Salmonella paratyphi B after 24 hrs by two fold dilution method; type: functional; method in brief: as §2
Shigella flexneri [23] = assay: Antimicrobial activity against Shigella flexneri MTCC 1457 after 24 hrs by two fold dilution method; type: functional; details: MTCC 1457, 24 h; method in brief: as §2
Pseudomonas aeruginosa [24] = assay: Antimicrobial activity against Pseudomonas aeruginosa MTCC 741 after 24 hrs by two fold dilution method; type: functional; details: MTCC 741, 24 h; method in brief: as §2
Candida albicans [25] = assay: Antimicrobial activity against Candida albicans MTCC 227 after 48 to 72 hrs by two fold dilution method; type: functional
Method in brief: (§3)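 Yeast was grown in Sabouraud dextrose broth at 28 °C for 48 h and tested per CLSI reference methods. Two-fold serial dilutions from 1000 to 7.81 µg/mL, compound in DMSO (2%), in 96-well plates, incubated 48–72 h at 28 °C. MIC was the lowest concentration with no visible fungal growth. Ketoconazole was the positive control.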

Malassezia pachydermatis [26] = assay: Antimicrobial activity against Malassezia pachydermatis after 48 to 72 hrs by two fold dilution method; type: functional; method in brief: as §3
Bacillus subtilis [27] = assay: Bactericidal activity against Bacillus subtilis MTCC 441 after 24 hrs by two fold dilution method; type: functional; details: MTCC 441, 24 h
Method in brief: (§4)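 Tubes held 5 mL MHB with two-fold dilutions from 1000 to 7.81 µg/mL and were inoculated with 5 × 10^5 to 1 × 10^6 cells in 0.1 mL MHB, incubated without shaking. Turbidity was checked at 20 h, tubes vortexed and re-incubated 4 h.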

Micrococcus luteus [28] = assay: Bactericidal activity against Micrococcus luteus MTCC 106 after 24 hrs by two fold dilution method; type: functional; details: MTCC 106, 24 h; method in brief: as §4
Klebsiella aerogenes [29] = assay: Bactericidal activity against Enterobacter aerogenes MTCC 111 after 24 hrs by two fold dilution method; type: functional; details: MTCC 111, 24 h; method in brief: as §4
Staphylococcus aureus [30] = assay: Bactericidal activity against Staphylococcus aureus MTCC 96 after 24 hrs by two fold dilution method; type: functional; details: MTCC 96, 24 h; method in brief: as §4
Salmonella typhimurium [31] = assay: Bactericidal activity against Salmonella typhimurium MTCC 1251 after 24 hrs by two fold dilution method; type: functional, Salmonella enterica subsp. enterica serovar Typhimurium; details: Salmonella enterica, MTCC 1251, 24 h; method in brief: as §4
Klebsiella pneumoniae [32] = assay: Bactericidal activity against Klebsiella pneumoniae MTCC 109 after 24 hrs by two fold dilution method; type: functional; details: MTCC 109, 24 h; method in brief: as §4
Proteus vulgaris [33] = assay: Bactericidal activity against Proteus vulgaris MTCC 1771 after 24 hrs by two fold dilution method; type: functional; details: MTCC 1771, 24 h; method in brief: as §4
Staphylococcus aureus [34] = assay: Bactericidal activity against methicillin-resistant Staphylococcus aureus MTCC 96 after 24 hrs by two fold dilution method; type: functional; details: MTCC 96, 24 h; method in brief: as §4
[35] = test system: Salmonella enterica subsp. enterica serovar Paratyphi B; assay: Bactericidal activity against Salmonella paratyphi B after 24 hrs by two fold dilution method; type: functional; method in brief: as §4
Shigella flexneri [36] = assay: Bactericidal activity against Shigella flexneri MTCC 1457 after 24 hrs by two fold dilution method; type: functional; details: MTCC 1457, 24 h; method in brief: as §4
Pseudomonas aeruginosa [37] = assay: Bactericidal activity against Pseudomonas aeruginosa MTCC 741 after 24 hrs by two fold dilution method; type: functional; details: MTCC 741, 24 h; method in brief: as §4
Candida albicans [38] = assay: Fungicidal activity against Candida albicans MTCC 227 after 48 to 72 hrs by two fold dilution method; type: functional
Malassezia pachydermatis [39] = assay: Fungicidal activity against Malassezia pachydermatis after 48 to 72 hrs by two fold dilution method; type: functional

Compound | inhibition zone (IZ) (Pseudomonas aeruginosa [1]) | inhibition zone (IZ) (Candida albicans [2]) | inhibition zone (IZ) (Malassezia pachydermatis [3]) | inhibition zone (IZ) (Bacillus subtilis [4]) | inhibition zone (IZ) (Micrococcus luteus [5]) | inhibition zone (IZ) (Klebsiella aerogenes [6]) | inhibition zone (IZ) (Staphylococcus aureus [7]) [mm] | inhibition zone (IZ) (Salmonella typhimurium [8]) [mm] | inhibition zone (IZ) (Klebsiella pneumoniae [9]) | inhibition zone (IZ) (Proteus vulgaris [10]) | inhibition zone (IZ) (Staphylococcus aureus [11]) | inhibition zone (IZ) [12] [mm] | inhibition zone (IZ) (Shigella flexneri [13]) | MIC (Bacillus subtilis [14]) [µg/mL] | MIC (Micrococcus luteus [15]) [µg/mL] | MIC (Klebsiella aerogenes [16]) [µg/mL] | MIC (Staphylococcus aureus [17]) [µg/mL] | MIC (Salmonella typhimurium [18]) [µg/mL] | MIC (Klebsiella pneumoniae [19]) [µg/mL] | MIC (Proteus vulgaris [20]) [µg/mL] | other results
CC[C@@H](C)N[C@@H](C)[C@H](O)c1ccccc1.Cl (mixture of isomers) | inactive | inactive | inactive | inactive | inactive | inactive | 10 | 10 | inactive | inactive | inactive | 10 | inactive | – | – | – | – | – | – | – | –
CN[C@@H]1[C@H](O[C@H]2[C@H](O[C@H]3[C@H](O)[C@@H](O)[C@H](N=C(N)N)[C@@H](O)[C@@H]3N=C(N)N)O[C@@H](C)[C@]2(O)C=O)O[C@@H](CO)[C@H](O)[C@H]1O [STREPTOMYCIN] | 30 mm | – | – | 30 mm | 26 mm | 22 mm | 14 | 18 | 20 mm | 30 mm | 30 mm | 30 | 30 mm | 6.25 (≈ 10.7 µM) | 6.25 (≈ 10.7 µM) | 25 (≈ 43 µM) | 6.25 (≈ 10.7 µM) | 30 (≈ 51.6 µM) | 6.25 (≈ 10.7 µM) | 25 (≈ 43 µM) | MIC (Staphylococcus aureus [21]): 6.25 µg/mL (≈ 10.7 µM); MIC [22]: 62.5 µg/mL (≈ 107 µM); MIC (Shigella flexneri [23]): 6.25 µg/mL (≈ 10.7 µM); MIC (Pseudomonas aeruginosa [24]): 25 µg/mL (≈ 43 µM)
C[C@H](N[C@H](C)c1ccccc1)[C@H](O)c1ccccc1.Cl | 16 mm | 14 mm | 15 mm | 14 mm | 14 mm | 13 mm | 16 | 11 | 13 mm | 12 mm | 11 mm | 14 | 16 mm | 125 | 125 | 125 | 62.5 | 250 | 250 | 250 | MIC (Staphylococcus aureus [21]): 250 µg/mL; MIC [22]: 125 µg/mL; MIC (Shigella flexneri [23]): 250 µg/mL; MIC (Pseudomonas aeruginosa [24]): 62.5 µg/mL; MIC (Candida albicans [25]): 125 µg/mL; MIC (Malassezia pachydermatis [26]): 125 µg/mL; MBC (Bacillus subtilis [27]): 125 µg/mL; MBC (Micrococcus luteus [28]): 250 µg/mL; MBC (Klebsiella aerogenes [29]): 250 µg/mL; MBC (Staphylococcus aureus [30]): 62.5 µg/mL; MBC (Salmonella typhimurium [31]): 500 µg/mL; MBC (Klebsiella pneumoniae [32]): 500 µg/mL; MBC (Proteus vulgaris [33]): 500 µg/mL; MBC (Staphylococcus aureus [34]): 500 µg/mL; MBC [35]: 250 µg/mL; MBC (Shigella flexneri [36]): 500 µg/mL; MBC (Pseudomonas aeruginosa [37]): 125 µg/mL; MFC (Candida albicans [38]): 125 µg/mL; MFC (Malassezia pachydermatis [39]): 125 µg/mL

Reference: ChEMBL document CHEMBL3352188, “Synthesis, antimicrobial and molecular docking studies of enantiomerically pure N-alkylated β-amino alcohols from phenylpropanolamines” (2014)
